In ChEMBL document CHEMBL1138468, “Potent, brain-penetrant, hydroisoindoline-based human neurokinin-1 receptor antagonists” (J Med Chem, 2009):
Each block holds one molecule with its values, some of them ahead of it.

Legend:
[1] = target: T1, Substance-P receptor (Homo sapiens, UniProt P25103); experiment: Antagonist activity at human NK1 receptor expressed in CHO cells assessed as inhibition of substance P-induced IP1 formation at 100 nM; type: functional, cell-based; set-up: scale not given: the % may be the effect or the level left
T1 sequence (P25103 whole entry): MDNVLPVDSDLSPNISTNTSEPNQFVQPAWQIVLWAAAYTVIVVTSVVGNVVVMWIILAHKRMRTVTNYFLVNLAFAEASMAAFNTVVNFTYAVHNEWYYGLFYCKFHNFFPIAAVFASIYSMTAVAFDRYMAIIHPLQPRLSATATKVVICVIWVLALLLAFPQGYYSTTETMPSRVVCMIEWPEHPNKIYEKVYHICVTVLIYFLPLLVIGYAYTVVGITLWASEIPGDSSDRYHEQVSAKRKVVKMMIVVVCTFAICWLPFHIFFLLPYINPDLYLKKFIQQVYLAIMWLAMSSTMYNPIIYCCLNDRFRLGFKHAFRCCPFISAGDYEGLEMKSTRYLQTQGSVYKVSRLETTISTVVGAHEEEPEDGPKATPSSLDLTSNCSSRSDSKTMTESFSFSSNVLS
Outline: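 CHO cells stably expressing recombinant human NK1 receptor; substance-P-evoked IP-1 formation measured with antagonist present at 100 nM; value given as % of substance P response remaining.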

[2] = target: T1, Substance-P receptor; experiment: Displacement of [125I]substance P human recombinant NK1 receptor expressed in CHO cells in absence of human serum albumin; type: cell-based
Outline: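 Competitive radioligand binding with [125I]substance P on CHO cells stably expressing recombinant hNK1 receptor; IC50 determined without and with 50% human serum.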

[3] = system: Gerbillinae; experiment: Toxicity in iv dosed gerbils brain assessed as inhibition of GR-73632-induced foot tapping after 24 hrs; type: organism-based; settings: in vivo
[4] = system: Gerbillinae; experiment: Toxicity in iv dosed gerbils brain assessed as inhibition of GR-73632-induced foot tapping after 1 hr; type: organism-based; settings: in vivo
[5] = species: Macaca mulatta; experiment: Ex vivo NK1 receptor occupancy in rhesus brain at plasma level of 31 ng/ml
[6] = system: Rhesus monkey; experiment: Ex vivo NK1 receptor occupancy in rhesus monkey brain at plasma level of 390 ng/ml; type: functional, Macaca mulatta
[7] = Plasma clearance in rat at 1 mg/kg, iv and 2 mg/kg, po; type: ADME, organism-based
Outline: (§1)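 Rats dosed at 1 mg/kg iv and 2 mg/kg po; plasma pharmacokinetics (clearance, Vdss, half-life, oral bioavailability) derived.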

[8] = system: Rhesus monkey; experiment: Ex vivo NK1 receptor occupancy in rhesus monkey brain at plasma level of 5 ng/ml; type: functional, Macaca mulatta
Outline: (§2)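 Rhesus PET with [18F]SPARQ: striatal binding compared before and during steady-state plasma drug level, achieved by iv bolus plus matched constant iv infusion continued through imaging; occupancy vs plasma concentration fit to three-parameter Hill equation.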

[9] = Bioavailability in rat at 1 mg/kg, iv and 2 mg/kg; type: ADME, organism-based; settings: in vivo; outline: as §1
[10] = Bioavailability in dog at 0.5 mg/kg, iv and 1 mg/kg, po; type: ADME, organism-based, Canis lupus familiaris; settings: in vivo
Outline: (§3)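 Dogs and monkeys dosed at 0.5 mg/kg iv and 1 mg/kg po; plasma sampled to derive clearance, Vdss, half-life, oral bioavailability and dose-normalised oral AUC(0-∞).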

[11] = Half life in dog at 0.5 mg/kg, iv and 1 mg/kg, po; type: ADME, organism-based, Canis lupus familiaris; settings: in vivo; outline: as §3
[12] = target: T2, Substance-K receptor (Homo sapiens, UniProt P21452); experiment: Binding affinity to human NK2 receptor
T2 sequence (P21452 whole entry): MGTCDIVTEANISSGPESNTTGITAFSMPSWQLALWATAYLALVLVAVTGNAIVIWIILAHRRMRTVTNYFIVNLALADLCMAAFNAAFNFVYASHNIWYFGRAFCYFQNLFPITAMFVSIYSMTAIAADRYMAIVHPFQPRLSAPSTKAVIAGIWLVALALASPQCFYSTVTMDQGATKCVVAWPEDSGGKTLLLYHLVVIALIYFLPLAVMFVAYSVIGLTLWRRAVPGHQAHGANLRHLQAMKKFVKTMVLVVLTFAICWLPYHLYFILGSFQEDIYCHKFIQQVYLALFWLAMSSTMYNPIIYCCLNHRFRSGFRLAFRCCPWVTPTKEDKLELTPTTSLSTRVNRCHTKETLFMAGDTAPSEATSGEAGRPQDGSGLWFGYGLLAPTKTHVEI

[13] = system: Gerbillinae; experiment: in iv dosed gerbils plasma assessed as inhibition of GR-73632-induced foot tapping after 24 hrs
[14] = Plasma clearance in monkey at 0.5 mg/kg, iv and 1 mg/kg, po; type: ADME, organism-based, Macaca mulatta; settings: rhesus monkey; outline: as §3
[15] = target: Cytochrome P450 2C19 (Homo sapiens, UniProt P33261); experiment: Inhibition of human CYP2C19; type: ADME
Cytochrome P450 2C19, sequence (P33261 whole entry): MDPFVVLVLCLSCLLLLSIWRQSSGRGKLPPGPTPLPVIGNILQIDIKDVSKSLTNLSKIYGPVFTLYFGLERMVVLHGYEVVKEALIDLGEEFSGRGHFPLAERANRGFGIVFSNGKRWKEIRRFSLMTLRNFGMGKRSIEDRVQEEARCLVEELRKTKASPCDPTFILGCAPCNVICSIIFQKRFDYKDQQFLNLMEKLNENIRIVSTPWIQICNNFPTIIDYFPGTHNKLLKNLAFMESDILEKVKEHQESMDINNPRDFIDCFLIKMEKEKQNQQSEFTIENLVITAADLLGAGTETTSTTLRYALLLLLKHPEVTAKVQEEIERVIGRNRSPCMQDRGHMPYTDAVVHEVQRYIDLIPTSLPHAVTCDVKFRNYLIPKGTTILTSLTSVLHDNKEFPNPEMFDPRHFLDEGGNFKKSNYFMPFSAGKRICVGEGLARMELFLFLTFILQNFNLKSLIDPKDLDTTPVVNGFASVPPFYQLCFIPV

[16] = Half life in monkey at 0.5 mg/kg, iv and 1 mg/kg, po; type: ADME, organism-based, Macaca mulatta; settings: rhesus monkey, in vivo; outline: as §3
[17] = Volume of distribution at steady state in monkey at 0.5 mg/kg, iv and 1 mg/kg, po; type: ADME, organism-based, Macaca mulatta; settings: rhesus monkey, in vivo, read-out: Vdss; outline: as §3
[18] = Half life in rat at 1 mg/kg, iv and 2 mg/kg, po; type: ADME, organism-based; settings: in vivo; outline: as §1
[19] = target: Cytochrome P450 3A4 (Homo sapiens, UniProt P08684); experiment: Inhibition of human CYP3A4; type: ADME
Cytochrome P450 3A4, sequence (P08684 whole entry): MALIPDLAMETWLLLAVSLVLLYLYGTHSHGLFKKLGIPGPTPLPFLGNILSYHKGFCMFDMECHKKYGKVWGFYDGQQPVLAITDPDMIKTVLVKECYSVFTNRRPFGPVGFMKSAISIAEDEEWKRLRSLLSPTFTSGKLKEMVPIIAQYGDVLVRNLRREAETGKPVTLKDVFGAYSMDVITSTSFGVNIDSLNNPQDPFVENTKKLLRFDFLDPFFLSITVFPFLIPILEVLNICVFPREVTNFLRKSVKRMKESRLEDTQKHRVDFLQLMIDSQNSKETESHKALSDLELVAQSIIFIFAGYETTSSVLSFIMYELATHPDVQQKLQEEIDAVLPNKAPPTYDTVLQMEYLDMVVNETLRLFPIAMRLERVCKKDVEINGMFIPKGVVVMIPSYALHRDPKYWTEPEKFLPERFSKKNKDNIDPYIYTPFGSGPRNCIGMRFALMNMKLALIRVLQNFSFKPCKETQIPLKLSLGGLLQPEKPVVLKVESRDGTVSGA

[20] = system: Gerbillinae; experiment: Toxicity in iv dosed gerbils plasma assessed as inhibition of GR-73632-induced foot tapping after 1 hr; type: organism-based
[21] = Volume of distribution at steady state in dog at 0.5 mg/kg, iv and 1 mg/kg, po; type: ADME, organism-based, Canis lupus familiaris; settings: in vivo, read-out: Vdss; outline: as §3
[22] = target: Cytochrome P450 2D6 (Homo sapiens, UniProt P10635); experiment: Inhibition of human CYP2D6; type: ADME
Cytochrome P450 2D6, sequence (P10635 whole entry): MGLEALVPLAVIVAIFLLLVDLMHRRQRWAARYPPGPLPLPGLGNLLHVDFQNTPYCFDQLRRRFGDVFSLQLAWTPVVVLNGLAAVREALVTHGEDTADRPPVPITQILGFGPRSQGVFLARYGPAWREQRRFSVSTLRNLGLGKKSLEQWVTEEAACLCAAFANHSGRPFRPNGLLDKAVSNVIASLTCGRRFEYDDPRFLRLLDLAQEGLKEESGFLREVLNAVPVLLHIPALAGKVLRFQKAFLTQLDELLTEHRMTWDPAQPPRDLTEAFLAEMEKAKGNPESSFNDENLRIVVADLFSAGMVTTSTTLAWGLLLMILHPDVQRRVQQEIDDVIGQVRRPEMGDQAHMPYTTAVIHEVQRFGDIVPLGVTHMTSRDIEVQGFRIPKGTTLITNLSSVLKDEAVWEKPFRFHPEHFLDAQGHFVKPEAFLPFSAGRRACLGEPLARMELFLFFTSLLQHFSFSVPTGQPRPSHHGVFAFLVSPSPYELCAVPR

[23] = target: T3, Neuromedin-K receptor (Homo sapiens, UniProt P29371); experiment: Binding affinity to human NK3 receptor
T3 sequence (P29371 whole entry): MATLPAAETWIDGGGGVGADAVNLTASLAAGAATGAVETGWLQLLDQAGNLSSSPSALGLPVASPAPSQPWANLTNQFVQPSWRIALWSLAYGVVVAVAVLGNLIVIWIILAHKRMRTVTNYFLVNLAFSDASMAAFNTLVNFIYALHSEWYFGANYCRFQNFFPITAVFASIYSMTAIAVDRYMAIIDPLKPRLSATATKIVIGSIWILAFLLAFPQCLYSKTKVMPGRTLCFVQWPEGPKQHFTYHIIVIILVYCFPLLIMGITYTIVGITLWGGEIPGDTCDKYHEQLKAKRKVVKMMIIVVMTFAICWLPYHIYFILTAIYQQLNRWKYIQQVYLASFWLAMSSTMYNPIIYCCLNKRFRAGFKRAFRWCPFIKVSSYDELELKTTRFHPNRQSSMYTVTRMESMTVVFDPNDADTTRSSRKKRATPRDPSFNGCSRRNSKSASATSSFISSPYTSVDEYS

[24] = target: Cytochrome P450 2C9 (Homo sapiens, UniProt P11712); experiment: Inhibition of human CYP2C9; type: ADME
Cytochrome P450 2C9, sequence (P11712 whole entry): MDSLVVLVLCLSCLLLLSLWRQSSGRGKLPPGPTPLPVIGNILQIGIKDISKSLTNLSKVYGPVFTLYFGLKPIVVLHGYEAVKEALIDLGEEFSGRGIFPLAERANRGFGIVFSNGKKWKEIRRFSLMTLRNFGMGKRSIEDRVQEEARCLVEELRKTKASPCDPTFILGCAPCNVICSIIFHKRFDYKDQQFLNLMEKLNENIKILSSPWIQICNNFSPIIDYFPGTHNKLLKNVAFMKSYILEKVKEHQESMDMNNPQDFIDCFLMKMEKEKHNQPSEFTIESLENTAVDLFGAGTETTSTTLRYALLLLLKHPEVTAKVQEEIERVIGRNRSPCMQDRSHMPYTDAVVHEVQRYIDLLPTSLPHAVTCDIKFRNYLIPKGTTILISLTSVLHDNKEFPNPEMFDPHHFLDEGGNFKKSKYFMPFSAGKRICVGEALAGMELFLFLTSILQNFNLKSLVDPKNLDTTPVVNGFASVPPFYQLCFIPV

[25] = target: T4, Cytochrome P450 1A2 (Homo sapiens, UniProt P05177); experiment: Inhibition of human CYP1A2; type: ADME
T4 sequence (P05177 whole entry): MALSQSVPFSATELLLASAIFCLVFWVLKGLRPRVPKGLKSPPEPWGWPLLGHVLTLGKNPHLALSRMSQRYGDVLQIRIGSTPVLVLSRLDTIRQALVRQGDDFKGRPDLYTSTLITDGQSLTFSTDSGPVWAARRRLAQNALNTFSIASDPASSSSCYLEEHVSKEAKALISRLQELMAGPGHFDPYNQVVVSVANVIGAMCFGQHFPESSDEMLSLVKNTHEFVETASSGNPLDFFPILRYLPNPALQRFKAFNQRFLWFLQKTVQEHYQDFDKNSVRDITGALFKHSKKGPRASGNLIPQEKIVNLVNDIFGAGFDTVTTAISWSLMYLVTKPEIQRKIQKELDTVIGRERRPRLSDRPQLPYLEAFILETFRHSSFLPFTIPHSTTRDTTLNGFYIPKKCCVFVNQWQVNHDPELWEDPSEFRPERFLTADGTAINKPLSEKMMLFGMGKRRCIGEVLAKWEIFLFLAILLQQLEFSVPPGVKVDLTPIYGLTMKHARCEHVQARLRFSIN

[26] = Volume of distribution at steady state in rat at 1 mg/kg, iv and 2 mg/kg, po; type: ADME, organism-based; settings: in vivo, read-out: Vdss; outline: as §1
[27] = Bioavailability in monkey at 0.5 mg/kg, iv and 1 mg/kg, po; type: ADME, organism-based, Macaca mulatta; settings: rhesus monkey, in vivo; outline: as §3
[28] = target: T5, Cytochrome P450 2C8 (Homo sapiens, UniProt P10632); experiment: Inhibition of human CYP2C8; type: ADME
T5 sequence (P10632 whole entry): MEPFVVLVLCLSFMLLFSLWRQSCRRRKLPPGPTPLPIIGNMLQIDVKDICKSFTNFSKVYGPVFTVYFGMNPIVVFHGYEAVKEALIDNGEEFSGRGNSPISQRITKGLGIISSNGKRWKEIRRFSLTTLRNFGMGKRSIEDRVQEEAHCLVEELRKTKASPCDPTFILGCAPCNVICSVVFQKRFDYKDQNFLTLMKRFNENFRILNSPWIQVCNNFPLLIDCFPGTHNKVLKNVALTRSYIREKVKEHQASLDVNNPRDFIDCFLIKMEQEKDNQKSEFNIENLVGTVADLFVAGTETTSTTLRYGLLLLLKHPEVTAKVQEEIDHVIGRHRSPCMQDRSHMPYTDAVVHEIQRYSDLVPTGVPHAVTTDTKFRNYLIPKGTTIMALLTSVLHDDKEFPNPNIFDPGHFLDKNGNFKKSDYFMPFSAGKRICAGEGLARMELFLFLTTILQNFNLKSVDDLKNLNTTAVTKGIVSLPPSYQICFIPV

[29] = Plasma clearance in dog at 0.5 mg/kg, iv and 1 mg/kg, po; type: ADME, organism-based, Canis lupus familiaris; outline: as §3
[30] = system: Rhesus monkey; experiment: Ex vivo NK1 receptor occupancy in rhesus monkey brain at plasma level of 37 ng/ml; type: functional, Macaca mulatta; outline: as §2

Activity [1]: 40%
IC50 [2]: 0.11 nM
Structure (SMILES): CC(=O)N1C[C@H]2CC[C@H](O[C@H](C)c3cc(C(F)(F)F)cc(C(F)(F)F)c3)[C@@H](c3ccc(F)cc3)[C@@H]2C1

Activity [1]: 44%
IC50 [2]: 0.15 nM
Structure (SMILES): C[C@@H](O[C@H]1CC[C@@H]2CNC[C@H]2[C@@H]1c1ccc(F)cc1)c1cc(C(F)(F)F)cc(C(F)(F)F)c1

Activity [1]: 58%
IC50 [2]: 0.09 nM
Structure (SMILES): CNC(=O)N1C[C@H]2CC[C@H](O[C@H](C)c3cc(C(F)(F)F)cc(C(F)(F)F)c3)[C@@H](c3ccc(F)cc3)[C@@H]2C1

Activity [1]: 4%
IC50 [2]: 0.13 nM
Structure (SMILES): C[C@@H](O[C@H]1CC[C@@H]2CN(C3=CC(=O)CCC3)C[C@H]2[C@@H]1c1ccc(F)cc1)c1cc(C(F)(F)F)cc(C(F)(F)F)c1
ID50 [3]: 0.3 mg/kg
ID50 [4]: 0.18 mg/kg

Structure (SMILES): C[C@@H](O[C@H]1CN(C2=CC(=O)CC2)C[C@@H]1c1ccc(F)cc1)c1cc(C(F)(F)F)cc(C(F)(F)F)c1
Activity [5]: 50%
Activity [6]: >=90%

Activity [1]: 79%
IC50 [2]: 0.525 nM
Structure (SMILES): C[C@@H](O[C@H]1CC[C@@H]2CN(c3cnccn3)C[C@H]2[C@@H]1c1ccc(F)cc1)c1cc(C(F)(F)F)cc(C(F)(F)F)c1

Activity [1]: 54%
IC50 [2]: 0.255 nM
Structure (SMILES): C[C@@H](O[C@H]1CC[C@@H]2CN(C)C[C@H]2[C@@H]1c1ccc(F)cc1)c1cc(C(F)(F)F)cc(C(F)(F)F)c1

Activity [1]: 9%
IC50 [2]: 0.1 nM
Structure (SMILES): CC1=C(N2C[C@H]3CC[C@H](O[C@H](C)c4cc(C(F)(F)F)cc(C(F)(F)F)c4)[C@@H](c4ccc(F)cc4)[C@@H]3C2)CCC1=O
ID50 [3]: 0.2 mg/kg
ID50 [4]: 0.13 mg/kg

clearance [7]: 0.7 mL/min/kg
bioavailability [9]: 40%
bioavailability [10]: 71%
half-life [11]: 31 h
Ki [12]: 2400 nM
IC50 [13]: 6 nM
clearance [14]: 1 mL/min/kg
Activity [1]: 5%
IC50 [15]: 29000 nM
half-life [16]: 24 h
Vd [17]: 2 L/kg
half-life [18]: 24 h
IC50 [19]: 39000 nM
Vd [21]: 2 L/kg
IC50 [2]: 0.06 nM
IC50 [22]: 35000 nM
Ki [23]: 2400 nM
IC50 [24]: 30000 nM
IC50 [25]: > 100000 nM
Vd [26]: 1.5 L/kg
bioavailability [27]: 69%
IC50 [28]: 58000 nM
clearance [29]: 0.7 mL/min/kg
Structure (SMILES): C[C@@H](O[C@H]1CC[C@@H]2CN(C3=CC(=O)CC3)C[C@H]2[C@@H]1c1ccc(F)cc1)c1cc(C(F)(F)F)cc(C(F)(F)F)c1 [SERLOPITANT]
Activity [8]: 50%
ID50 [3]: 0.46 mg/kg
IC50 [20]: 6.5 nM
ID50 [4]: 0.08 mg/kg
Activity [30]: 90%
